# Results collected from several papers.
# Compare with care: the assays were run in different laboratories.
# Target: Serine/threonine-protein kinase ULK1 (ULK1, Homo sapiens, UniProt O75385)
# Residues used in one study (O75385 1-1050): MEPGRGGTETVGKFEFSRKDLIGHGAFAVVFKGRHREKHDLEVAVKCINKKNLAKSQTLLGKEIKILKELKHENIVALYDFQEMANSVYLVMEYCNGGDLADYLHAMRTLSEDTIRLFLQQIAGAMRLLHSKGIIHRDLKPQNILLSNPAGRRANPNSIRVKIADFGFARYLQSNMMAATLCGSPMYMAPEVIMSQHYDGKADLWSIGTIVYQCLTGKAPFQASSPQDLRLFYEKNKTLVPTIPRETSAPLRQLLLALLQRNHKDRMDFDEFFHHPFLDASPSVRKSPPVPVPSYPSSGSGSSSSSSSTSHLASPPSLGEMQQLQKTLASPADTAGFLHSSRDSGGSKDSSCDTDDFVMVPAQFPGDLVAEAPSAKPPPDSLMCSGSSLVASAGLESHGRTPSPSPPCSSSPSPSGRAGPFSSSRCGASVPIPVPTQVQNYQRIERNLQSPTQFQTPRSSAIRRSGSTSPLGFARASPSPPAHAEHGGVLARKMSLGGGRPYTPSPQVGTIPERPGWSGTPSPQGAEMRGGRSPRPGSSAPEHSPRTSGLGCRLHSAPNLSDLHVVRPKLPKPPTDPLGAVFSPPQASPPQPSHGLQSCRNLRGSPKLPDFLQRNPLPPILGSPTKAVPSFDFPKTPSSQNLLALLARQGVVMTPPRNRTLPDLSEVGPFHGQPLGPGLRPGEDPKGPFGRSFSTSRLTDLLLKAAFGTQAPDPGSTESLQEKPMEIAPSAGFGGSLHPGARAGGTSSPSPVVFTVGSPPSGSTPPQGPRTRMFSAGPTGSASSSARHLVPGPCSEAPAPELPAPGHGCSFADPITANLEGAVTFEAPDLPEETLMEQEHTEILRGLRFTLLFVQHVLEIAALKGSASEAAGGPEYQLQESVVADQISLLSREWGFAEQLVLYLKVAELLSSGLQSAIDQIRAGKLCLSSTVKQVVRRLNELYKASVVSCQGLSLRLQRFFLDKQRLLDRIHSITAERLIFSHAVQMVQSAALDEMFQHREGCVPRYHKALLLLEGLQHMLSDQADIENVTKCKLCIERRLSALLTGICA
SMILES,assay,conditions,endpoint,value
c1ccc(CNc2nc(N3CCOc4ccccc43)nc3c2CCCC3)cc1,"target engagement in cells, inhibitor, chemoproteomics",20 mM,inhibition,-9%
O=C1NC(=O)c2cc(Nc3ccc(F)cc3)c(Nc3ccc(F)cc3)cc21,cell-free assay,0.5 µM,remaining signal,102%
c1cc(CN2CCOCC2)cc(Nc2ncc(C3CC3)c(NCCc3c[nH]cn3)n2)c1,"enzyme activity, inhibitor, radiometric",1 µM,remaining activity,24%
O=C(Nc1cnn(-c2csc(C(=O)NC3COC3)c2)c1)Nc1ccccc1Cl,"enzyme activity, inhibitor",5 µM,remaining activity,134%
NS(=O)(=O)c1cc(NC(=O)C2(c3ccccc3Cl)CC2)ccc1Oc1cccc(Cl)c1,"cell-free assay, competition with immobilised ligand",1 µM,remaining binding,89%
CN1CC(Oc2cnc(C#N)cc2-c2ccn3nc(NC(=O)C4CC4)cc3c2)C1,"enzyme activity, inhibitor",1 µM,inhibition,-1%
CCCCNc1ncc2c(-c3ccc(F)cc3)nn(C[C@H]3CC[C@H](N)CC3)c2n1,"target engagement in cells, inhibitor, chemoproteomics",20 mM,inhibition,3.7%
Cc1nn(CC(F)(F)F)cc1Nc1nccc(NCCCNC(=O)C2CCC2)n1,"enzyme activity, inhibitor, radiometric",1 µM,remaining activity,96%
O=C1Nc2ccc(Cl)cc2C1=Cc1cc(Cl)c(O)c(Cl)c1,cell-free assay,0.5 µM,remaining signal,95%
FC(F)(F)Oc1cccc(-c2cnc3ccc(-c4ccncc4)nn23)c1,"enzyme activity, inhibitor, radiometric",5 µM,activity vs control,92%
CO[C@H]1CC[C@H](CNc2ccc(S(=O)(=O)NC(=O)c3ccc(N4CCN(CC5=C(c6ccc(Cl)cc6)CC(C)(C)CC5)CC4)cc3Oc3cnc4[nH]ccc4c3)cc2[N+](=O)[O-])CC1,"cell-free assay, competition with immobilised ligand",1 µM,remaining binding,82%
O=C(Nc1cccc(Nc2ncc(Br)c(NCCc3cnc[nH]3)n2)c1)N1CCCC1,"enzyme activity, inhibitor, radiometric",1 µM,remaining activity,6%
CCC(=N\O)/C(C)=C/c1ccc(F)cc1,"cell-free assay, competition with immobilised ligand",1 µM,remaining binding,85%
NS(=O)(=O)c1ccc(CNc2nc(Nc3cccc(NC(=O)N4CCCC4)c3)ncc2Br)cc1,"enzyme activity, inhibitor, radiometric",1 µM,remaining activity,66%
CC(=O)N1CCC(c2ccc(C(=O)NC(=N)N)cc2C(F)(F)F)CC1,"cell-free assay, competition with immobilised ligand",1 µM,remaining binding,100%
COc1cc(/C=C/C(=O)CC(=O)/C=C/c2ccc(O)c(OC)c2)ccc1O,"enzyme activity, inhibitor",1 µM,activity vs control,88%
COc1cccc(CNC(=O)c2nc3scc(COCc4ccc(C(=O)O)cc4)c3c(=O)[nH]2)c1,"cell-free assay, competition with immobilised ligand",1 µM,remaining binding,74%
C#Cc1cccc(Nc2ncnc3cc(OCCOC)c(OCCOC)cc23)c1,cell-free assay,0.5 µM,remaining signal,113%
O=C(NCCCNc1ccnc(Nc2cccc(NC(=O)N3CCCC3)c2)n1)C1CCC1,"enzyme activity, inhibitor, radiometric",1 µM,remaining activity,75%
N#Cc1ccc(Nc2ccc3[nH]c(=O)[nH]c3c2)c(Cl)c1,"cell-free assay, competition with immobilised ligand",1 µM,remaining binding,81%
Cc1nn(CC(F)(F)F)cc1Nc1ncc(C2CC2)c(NCc2ccc(S(N)(=O)=O)cc2)n1,"enzyme activity, inhibitor, radiometric",1 µM,remaining activity,106%
Cc1nc(Cc2cccc(C(F)(F)F)c2)sc1-c1ccc(C(N)=O)nc1,"cell-free assay, competition with immobilised ligand",1 µM,remaining binding,100%
